High-throughput results: PubChem, Sanford-Burnham Center for Chemical Genomics
ATG4B inhibitor: inhibitors of human ATG4B cysteine protease | 340,000 compounds, 0.51% hits | Q9Y4P1 | AID 504462 | ATG4B cleavage of LC3-PLA2, NBD-HPC fluorescence, 1 h | inhibition, % at 8.33 µM; in the data active = inhibition above about 40%
Target sequence (Q9Y4P1 whole entry, looked up): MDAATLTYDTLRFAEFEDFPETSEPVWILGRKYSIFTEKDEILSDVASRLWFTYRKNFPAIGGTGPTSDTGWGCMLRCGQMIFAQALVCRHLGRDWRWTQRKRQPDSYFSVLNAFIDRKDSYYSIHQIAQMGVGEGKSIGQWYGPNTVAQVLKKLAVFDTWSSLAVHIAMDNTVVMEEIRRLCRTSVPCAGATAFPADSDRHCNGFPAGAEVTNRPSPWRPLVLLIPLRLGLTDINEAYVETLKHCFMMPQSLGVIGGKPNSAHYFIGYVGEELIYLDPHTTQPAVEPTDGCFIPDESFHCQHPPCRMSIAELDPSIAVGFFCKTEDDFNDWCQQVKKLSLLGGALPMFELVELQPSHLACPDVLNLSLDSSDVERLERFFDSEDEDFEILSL
MT1-MMP act inh: MT1-MMP (human) activation inhibition | HT1080 RFP-PRO-GFP cells, GFP/RFP ratio fluorescence, overnight; percent of plate control window, DMSO zero | P50281 | 360,000 compounds, 0.061% hits | GFP/RFP ratio change, % at 20 µM;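 active = GFP/RFP ratio change of at least 30% with cell ATP level not reduced by more than half and red fluorescence within 50% of control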
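Assay system: HT1080 RFP-PRO-GFP cells. Benchmarks: DMSO vehicle wells and RFP-L50D-GFP reporter cell wells. Times: overnight cell settling, then overnight compound exposure, 37 °C, 5% CO2. Compound: 20 µM single dose, 1% DMSO. Read-out basis: GFP/RFP fluorescence ratio.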
SKN-1 block: inhibitors of C. elegans SKN-1 | C. elegans VP596 Pgst-4::GFP/RFP ratio, acrylamide-induced, 24 h | inhibition, % at 21.8 µM | 360,000 compounds, 0.49% hits;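 active = interference check ratio from 0.5 to 1.5 plus GFP to RFP signal ratio inhibition reaching or exceeding a fixed threshold, cut at about 30% in these data, passing the limit was not always enough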
MPTP inh: inhibitors of mitochondrial permeability transition pore; isolated mouse mitochondria, Ca2+ swelling absorbance, 30 min; inhibition, % at 10 µM; 360,000 compounds, 1.4% hits; AID 602449;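 active = inhibition of 50% or more, scaled per plate between neutral and stimulator controls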;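 note: 0% = DMSO wells given calcium and 100% = 1 mM EGTA wells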
Rh123 counter: membrane potential counter-screen of mitochondrial pore inhibitors; shares compounds with MPTP inh; isolated mitochondria, Rhodamine 123 fluorescence; inhibition, % at 10 µM; 5,000 compounds, 78% hits; AID 624504; in the data active = inhibition above about 22%;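 note: 0% = DMSO vehicle and 100% = positive control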
MPTP abs DR: MPTP inhibition, dose response swelling confirmation. shares compounds with MPTP inh. isolated mitochondria swelling, absorbance. IC50, µM. 780 compounds, 58% hits. AID 651561; in the data active = IC50 below about 20 µM
MPTP cs DR: counter-screen for mitochondrial permeability transition pore inhibitors, dose response. 780 compounds, 49% hits. shares compounds with MPTP inh. IC50, µM. AID 651564. isolated mitochondria counterscreen, fluorescence read-out; in the data active = IC50 below about 80 µM
* = called active by the depositor; i = inactive; / = no result given. The list is not random: actives were taken first. Their share in the collection is about 2.3%.

SMILES | ATG4B inhibitor | MT1-MMP act inh | SKN-1 block | MPTP inh | Rh123 counter | others
CC(C)N1CCc2c(sc(NC(=O)c3cc(-c4cccs4)nc4ccccc34)c2C(N)=O)C1 | 19 | -51 | 7 | 83* | -29
CCCN1CCC(NC(=O)Nc2ccc(Br)cc2)CC1 | -11 | 7 | 3 | 61* | 76*
C=CC[n+]1c(-c2ccc(C)cc2)csc1Nc1c(C)n(C)n(-c2ccccc2)c1=O | -4 | 0 | 5 | 1 | /
CC1(C(=O)NS(=O)(=O)c2cccc(Cl)c2)CCN1C(=O)Cc1ccc(-c2ccccc2)cc1 (stereo unspecified) | / | 2 | 23 | 3 | /
O=C(Nc1cccc(Cl)c1)c1cccnn1 | 13 | -4 | 22 | 1 | /
CCc1ccccc1OC[C@@H](O)CN[C@H]1CCCc2ccccc21 | 7 | -2 | -5 | 104* | 8 | MPTP abs DR=5.5*;MPTP cs DR=15*
COc1ccc(NC(=O)Nc2ccc(F)c(Cl)c2)cc1 | -3 | 5 | 13 | 87* | 85*
O=C(/C=C/c1cccc([N+](=O)[O-])c1)NCCSCc1ccc(Cl)cc1Cl | 3 | 5 | 15 | 67* | 73*
CN(C)C(CNC(=O)CCNS(=O)(=O)c1ccccc1C(F)(F)F)c1ccccc1 (stereo unspecified) | -2 | -1 | -4 | 1 | /
Cc1ccccc1OCCC(=O)Nc1cccc(S(=O)(=O)Nc2ccccc2Cl)c1 | -6 | 0 | 4 | 77* | 75*
COC(=O)CSc1nnc(-c2ccc(NS(=O)(=O)c3ccccc3)cc2)o1 | -2 | 10 | 32 | -5 | /
COc1ccc(CNS(=O)(=O)c2c(C(=O)N3CCCCC3)c(C)n(C)c2C)cc1 | -3 | -1 | -2 | 0 | /
CCN1C(=O)[C@H]2[C@@H](c3ccc(C)cc3)N3C(=O)N(c4cccc(F)c4)C(=O)[C@@]3(C)[C@H]2C1=O | -6 | -2 | 2 | 0 | /
COc1ccc(S(=O)(=O)N/N=c2\oc3c(OC)cccc3cc2S(=O)(=O)c2ccc(C)cc2)cc1OC | -11 | -4 | -12 | 1 | /
CC(=O)c1ccc(OCc2ccc(Oc3c(Cl)cccc3[N+](=O)[O-])cc2)cc1 | 2 | -1 | 8 | 56* | 36*
COc1ccc(NC(=O)Cn2c(C)cc(=O)c3cccc(OC)c32)cc1 | -3 | 5 | -1 | 2 | /
S=C(NNc1ccnc2cc(Cl)ccc12)Nc1ccc(Cl)cc1Cl | -4 | -6 | 5 | 101* | 73*
O=C(C=Cc1ccccc1O)c1ccccc1O | -1 | -6 | 1 | 72* | 89*
OC(COc1ccc(Br)cc1)CN1CCC(Cc2ccccc2)CC1 (stereo unspecified) | 0 | 3 | 17 | 64* | -3 | MPTP abs DR=6.3*;MPTP cs DR=34*
COc1cc(OC)c(OC)cc1CNC(=O)c1cccc(S(=O)(=O)N2CCc3ccccc3C2)c1 | -9 | -3 | -4 | 98* | 104*
COc1cc(-c2ccc(N3C(c4ccsc4)=Cc4ccccc4C3CC(C)=O)cc2)cc(OC)c1OC (stereo unspecified) | / | 6 | -8 | 0 | /
COC(=O)c1ccc(N)c(N=CC2=C(O)CC(C)(C)CC2=O)c1 | -5 | -106 | 8 | -2 | /
Cc1n[nH]c(C)c1CCCCOc1ccccc1F | 0 | 9 | -13 | 2 | /
COCC(C)n1c(C)cc(C(=O)CSc2nc3ccccc3c(=O)[nH]2)c1C (stereo unspecified) | 9 | 1 | -1 | 76* | 35*
O=C(Nc1ccc(F)cc1)Nc1ccccc1N1CCCCC1 | 11 | -6 | 2 | 85* | 77*
SMILES | ATG4B inhibitor | MT1-MMP act inh | SKN-1 block | MPTP inh | Rh123 counter | others
Cc1c(S(=O)(=O)NC2CCCCCC2)c(=O)n(C)c(=O)n1C | -16 | 0 | 2 | -1 | /
CCOC(=O)N1CCN(C(=O)C(CC(C)C)NS(=O)(=O)c2ccc(C)cc2)CC1 (stereo unspecified) | -10 | 4 | -1 | 0 | /
CCCCC(=O)NC(=S)NNC(=O)c1ccc(Cl)cc1Cl | -8 | 8 | 17 | 51* | -13 | MPTP abs DR=15*;MPTP cs DR=>80
COc1ccccc1N1C(=O)N(CC(=O)C(C)(C)C)c2ccccc2S1(=O)=O | -11 | 1 | 10 | 2 | /
Clc1ccc(C(c2ccccc2Cl)C(Cl)Cl)cc1 (stereo unspecified) | 5 | 2 | -11 | 61* | -5 | MPTP abs DR=i;MPTP cs DR=>80
NS(=O)(=O)c1ccc(CNC(=O)c2cccnc2Cl)cc1 | -4 | 1 | 14 | 0 | /
